Reference: PubChem BioAssay AID504382 (The Scripps Research Institute Molecular Screening Center, 2011)
“And” between values parts separate entries of the source, which are not always exact repeats. Identical values can stand only once. In all, about 2,500 compounds went through this assay and about 460 (18%) were called active. These entries were drawn from the full list. A number with no mark means an inactive call.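 Rule for the calls: active = mean activation above a cutoff of low control average plus 3 SD from the earlier screen (cut at about 12% in these data); inactive = the rest.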

Experiment: IANBD-channel fluorescence artefacts in buffer – biochemical, artefact control for cardiac RTF calcium sensitizer project, confirmation (AID 504382)
Conditions: IANBD fluorescence interference counterscreen, EC20 Ca2+, at 7.2 µM, hits give high values, scaled: EC20 calcium 0, EC100 calcium 100
Summary of the method: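 Medium: MOPS/KCl/MgCl2/EGTA/NTA/DTT buffer, pH 7.2 | Reagent: EC20 calcium, 0.472 mM | Compound dosing: 7.2 µM single dose | Times: 15 min compound exposure at 25 °C | Signal: Fluorescence, 480/540 nm | Measure: Interference relative to controls | Repeats: Triplicate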

| Structure (SMILES) | fluorescence artifact activation |
| --- | --- |
| CCCCn1c(=O)[nH]c2nc3cc(N)ccc3nc2c1=O | 0.06% |
| COc1ccc(N2CCN(S(=O)(=O)Cc3ccccc3)CC2)cc1 | 0.08% |
| Cc1[nH]c(=S)c(C#N)c(C)c1CCC#N | 10.6% |
| CCC(CC)c1nnc(NC(=O)/C=C/c2ccco2)s1 | 0.09% |
| CCOC(=O)C(C)Sc1nnc(Cc2cc(=O)[nH]c(=O)[nH]2)n1-c1ccc(Cl)cc1 (stereo not drawn) | 0.21% |
| CN1CCC/C1=C/C=C1\SC(=S)NC1=O | 0.02% |
| O=C1C(=Cc2ccco2)CCCC1=Cc1ccco1 | 6.25% |
| COc1ccc(-c2cc3ncc(-c4ccccc4)c(N)n3n2)cc1 | 1.7% |
| CCN1CCN(Cc2c(O)ccc3c2O/C(=C\c2ccc(C)cc2)C3=O)CC1 | 0.17% |
| O=C(O)c1ccccc1CSc1nnnn1-c1ccccc1 | 13.5% (active) |
| CC(=O)Nc1sc2c(c1-c1nc3ccccc3s1)CN(C(C)C)CC2 | -0.08% |
| Cc1ccc(O)c(C(=O)c2cc(C#N)c(=O)n(-c3nccs3)c2)c1 | 0.06% |
| CCOC(=O)/C(=C/C=C1\Sc2cc(C)c(C)cc2N1CC)C(C)=O | 0.02% |
| CCOC(=O)c1c(NC(=O)CSc2nc3cc(Cl)ccc3c(=O)n2Cc2ccco2)sc(C(=O)N(C)C)c1C | 0% |
| CC(C)(C)c1ccc(C(=O)N/C(=C\c2cccs2)C(=O)NCc2ccco2)cc1 | 0.07% |
| CCN1/C(=C/C=C2/SC(=Nc3cccc4ncccc34)N(C)C2=O)Sc2ccccc21 | 11.5% |
| Cc1ccc(Cl)c2c(N=Nc3ccccc3)c(O)[nH]c12 | 0.17% |
| Cc1ccc(-n2nc(C)c(=O)c(-c3ccccc3)c2NC(=O)c2cccs2)cc1 | 1.25% |
| N=C1c2ccccc2CN1c1ccc(S(=O)(=O)N2CCCCC2)cc1 | 9.61% |
| COc1ccc(C(=O)c2ccsc2N)cc1 | 3.39% |
| COC(=O)C[n+]1cccc2ccccc21 | 81.3% (active) |
| CCC12OC(=N)C(C#N)(C1C)C(C#N)(C#N)C(c1ccccc1)O2 (stereo not drawn) | -0.03% |
| CCOC(=O)CNc1ccc2c(c1)OCO2 | 2.35% |
| CC(C)CC[n+]1ccccc1/C=C/c1ccc(N(C)C)cc1 | -0.07% |

| Structure (SMILES) | fluorescence artifact activation |
| --- | --- |
| CN1CCC2(CC1)C1CN(C)CC=C1C(C#N)=C(N)C2(C#N)C#N (stereo not drawn) | -0.05% and 6.98% |
| COCc1cc(=O)[nH]c2cc(NC(=O)C(C)(C)CCl)c(C)cc12 | -0.05% |
| Cc1ccc(N=C2NC(=O)/C(=C/c3cn(C)c4ccccc34)S2)cc1C | 0% |
| NC(=O)NC(Cc1ccccc1)C(=O)NCC1(N2CCCCC2)CCCCC1 (stereo not drawn) | 7.54% |
| O=C1N(c2ccc(Cl)cc2)C(c2ccccc2)N2CCCN12 (stereo not drawn) | -0.06% |
| Cc1nnc(-c2ccccc2)c(=O)n1/N=C/c1c(O)ccc2ccccc12 | 0.11% |
| CCCN(CCC)CC(O)Cn1cc(/C=C/C(=O)c2cccs2)c2ccccc21 (stereo not drawn) | 0.1% |
| Cc1cc(S(=O)(=O)NC(C)C)ccc1OCC(=O)NCc1ccccc1 | 0.08% |
| Cc1ccc(NC(=O)CN(C)C(=O)COC(=O)COc2ccc(C#N)cc2)cc1 | 0.42% |
| O=C(NCCc1ccccc1)C1CCN(c2ncccn2)CC1 | 0.16% |
| CCN1CC=C2C(C#N)=C(N)C(C#N)(C#N)C(CCc3ccccc3)C2C1 (stereo not drawn) | 0.03% |
| N#C/C(=C/c1ccc(-c2ccccc2)o1)c1nc(-c2cccs2)cs1 | 19.2% (active) |
| O=C(O)c1ccc2c(c1)S(=O)(=O)c1ccccc1C2=O | 0.03% |
| CCOCCCn1c(=NC(=O)c2cccs2)c(C#N)cc2c(=O)n3cccc(C)c3nc21 | 1.11% |
| CN(C)c1ccc(/C=N/NC(=O)c2cnc3ccccc3c2)cc1 | 0.02% |
| N#C/C(=C/c1ccc(N2CCCCCC2)o1)c1cccc(F)c1 | 33.8% (active) |
| Cc1cc2nc3c(=O)n(CCc4ccccc4)c(=O)[nH]c3nc2cc1N | 0.7% |
| C[C@@H]1CC=C[C@H]2[C@H]1C(=O)N(Cc1ccccc1)[C@H]2c1ccc(-c2cc3ccccc3s2)cc1F | 0.21% |
| CN(C)c1ccc(/C=C2\SC(=S)N(Nc3ncc(C(F)(F)F)cc3Cl)C2=O)cc1 | 1.93% |
| CC(C)NC(=O)/C(C#N)=C\c1ccc(N(C)C)o1 | 48.4% (active) |
| OCCN1CCN(CC(O)COc2ccc(C34CC5CC(CC(C5)C3)C4)cc2)CC1 (stereo not drawn) | 32.1% (active) |
| COc1ccc(C2C(C(=O)c3cccs3)=C(O)C(=O)N2c2nncs2)cc1 (stereo not drawn) | 5.56% |
| CC(=O)c1cccc(Nc2cc(C)nc3ccc(C)cc23)c1 | 4.88% |
| COc1ccc2[nH]c3c(c2c1)CCN1C(=O)C(CC(=O)NCCCn2ccnc2)C[C@H](C(=O)N2CCCCC2)[C@@]31C (stereo partly drawn) | -0.02% |

| Structure (SMILES) | fluorescence artifact activation |
| --- | --- |
| Cc1ccccc1-n1c(O)c(/C=C/C=Nc2ccccc2)c(=O)[nH]c1=O | 2.27% |
| N#CC1=C(N)OC2=C(CC/C2=C\c2ccccc2Cl)C1c1ccccc1Cl (stereo not drawn) | 125% (active) |
| O=C1/C(=C/C=C/c2ccccc2)Oc2c1ccc(O)c2CN1CCN(CCO)CC1 | 46.6% (active) |
| O=C1C=C(NCc2ccco2)CC(c2ccc(Cl)cc2)C1 (stereo not drawn) | 0.31% |
| CC(CCc1ccc(O)cc1)NCCC(c1ccccc1)c1ccccc1 (stereo not drawn) | 13.1% (active) |
| COc1ccc(/C=N/N=C2/CC(C)(C)Cc3n[nH]c(=O)cc32)cc1 | 357% (active) |
| CN1CCC(N(CCc2ccccc2)C(=O)CCC(=O)O)CC1 | 46% (active) |
| CN1C(=O)/C(=C\C=C2/CCCN2C)N(C)C1=S | 56.9% (active) |
| Cc1ccc(/C=C/C(=O)Nc2cccc3cccnc23)o1 | 4.18% |
| CC(C)CCNC(=O)c1ccc2c(SCC(=O)O)c3c(nc2c1)CCC3 | 12.9% (active) |
| Cc1cc(C(=O)NNC(=S)NCc2ccccc2)cs1 | -0.07% |
| O=C(c1ccc(Nc2cccc(C(F)(F)F)c2)nc1)N1CCCC1 | 55.9% (active) |
| O=C1c2cccc3c(O)ccc(c23)C(=O)N1Cc1ccccc1 | 11.9% (active) |
| O=C(N1CCOCC1)N1CCN(c2ccc(F)cc2)CC1 | 0.02% |
| CCOC(=O)CC(=O)CSc1nc(-c2ccc3c(c2)OCO3)cc(C(F)(F)F)c1C#N | 0.09% |
| C=CCn1c(=O)c(C(=O)NCCNCC)c(O)c2ccccc21 | 0.84% |
| CCN(CC)C(=O)c1ccc(/C=C/c2c[nH]c3ccccc23)[n+](C)c1 | 0.26% |
| COc1ccc(OC)c(/C=C2\N=C(c3ccccc3)OC2=O)c1 | 8.78% |
| COc1ccc(OC)c(C2=C/C(=C/c3ccccn3)C(=O)O2)c1 | 0.07% |
| Fc1ccc(OCc2nnc(SCCN3CCOCC3)o2)cc1 | -0.06% |
| CCc1ccc(C(=O)NNC(=O)c2cccc(N3C(=O)CCC3=O)c2)cc1 | 2.93% |
| CCOC(=O)c1c(=O)n(O)c2ccc(OC)cc2[n+]1[O-] | 0.13% |
| COc1cc(C2C=C(c3cccs3)Nc3ncnn32)cc(OC)c1OC (stereo not drawn) | 0.2% |
| CC(OC(=O)/C(C#N)=C/c1ccc(N(C)C)cc1)C(=O)N(C)c1ccccc1 (stereo not drawn) | 0.19% |

| Structure (SMILES) | fluorescence artifact activation |
| --- | --- |
| CC(=O)N(C)c1ccc(C(O)(C(F)(F)F)C(F)(F)F)cc1 | 7.43% |
| CCN(CC)c1ccc2cc(-c3nc(-c4cc5ccccc5oc4=O)cs3)c(=O)oc2c1 | -0.03% |
| O=C1N/C(=C\c2ccc(N3CCOCC3)c(F)c2)C(=O)N1Cc1ccccc1 | 0.25% |
| COc1cc(OC)c(OC)cc1/C=C1/Cc2ccccc2C1=O | -0.02% |
| C/C(=N/NC(=O)c1cc(C)[nH]n1)c1ccco1 | 0.79% |
| O=C(CSc1nc2ncc(Br)cc2[nH]1)c1cccc([N+](=O)[O-])c1 | 3.54% |
| COc1ccc(NC(=O)NS(=O)(=O)c2ccc(C)cc2)cn1 | 0.39% |
| CC(C)OC(=O)CC(=O)CSc1nc(-c2ccc(F)cc2)cc(-c2ccccc2)c1C#N | 17.5% (active) |
| CN(C)c1ccc(NC2=C([N+](=O)[O-])CS(=O)(=O)C2)cc1 | 3.15% |
| CC(C)(C)NC(=O)NC(=O)Cn1ccsc1=N | 40% (active) |
| CCCC1C(c2ccccc2)C(C#N)(C#N)C2(C#N)CC1(N)NC2=O (stereo not drawn) | 0.01% |
| CC(CC(=O)N1CCc2ccccc21)n1cccn1 (stereo not drawn) | 0.19% |
| CN(C)NC(=O)c1ccc([N+](=O)[O-])s1 | 7.24% |
| Oc1sc(C=Nc2ccccc2)c2ccccc12 | -0.05% |
| CN1CC=C2C(C#N)=C(N)C(C#N)(C#N)[C@H](c3cccs3)[C@H]2C1 | 0.05% |
| O=c1[nH]c2ccc(N=Cc3c(O)ccc4cc(Br)ccc34)cc2[nH]1 | -0.04% |
| COc1ccc(N/C=C2\C(=O)CCc3c2oc2cc(Cl)c(O)c(Cl)c32)cc1 | 12.7% (active) |
| O=c1oc2cc(O)ccc2cc1-c1nc2c(s1)CCc1ccccc1-2 | 0.02% |
| O=C1c2ccccc2C(=O)N1CC1=NCCc2ccccc21 | 0.03% |
| Cc1ccc(CNC(=O)c2cccc3c2C(=O)c2ccc(N4CCCCC4)cc2S3(=O)=O)cc1 | -0.01% |
| COc1ccc(Nc2cc(C)nc3ccc(OC)cc23)cc1 | 0.01% |
